According to ChEMBL document CHEMBL2177095, “Discovery of selective and potent inhibitors of gram-positive bacterial thymidylate kinase (TMK)” (J Med Chem, 2012):
In brackets after ≈: the same amount, converted by molar mass.

How the values were obtained:
Staphylococcus aureus [1] = assay: Antimicrobial activity against methicillin and quinolone-resistant Staphylococcus aureus by broth microdilution method; assay type: functional
In short: (§1)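 MICs were determined against bacterial strains from the AstraZeneca collection. For S. aureus, MSQS means methicillin- and quinolone-sensitive, and MRQR means methicillin- and quinolone-resistant.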

Staphylococcus aureus [2] = assay: Antimicrobial activity against methicillin and quinolone-sensitive Staphylococcus aureus by broth microdilution method; assay type: functional; in short: as §1
Streptococcus pneumoniae = assay: Antimicrobial activity against Streptococcus pneumoniae by broth microdilution method; assay type: functional
In short: (§2)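 Test organisms were strains from the AstraZeneca collection.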

[3] = Partition coefficient, log D of the compound at pH 7.4 by shake flask method; details: octanol/water
[4] = Inhibition of Staphylococcus aureus thymidylate kinase assessed as effect on conversion of dTDP to dTMP by luciferin/luciferase reporter gene based assay
[5] = Inhibition of Streptococcus pneumoniae thymidylate kinase assessed as effect on conversion of dTDP to dTMP by luciferin/luciferase reporter gene based assay
Staphylococcus aureus [6] = assay: Antimicrobial activity against Staphylococcus aureus infected in mouse thigh infection model assessed as compound dose causing microbial infection stasis administered as single dose; assay type: functional, Thigh muscle
Candida albicans = assay: Toxicity against Candida albicans; assay type: organism-based
[7] = Toxicity against human A549 cells; assay type: cell-based; details: read-out: MIC
Thymidylate kinase = target: T1, Thymidylate kinase (Homo sapiens, UniProt P23919); assay: Inhibition of human thymidylate kinase assessed as effect on ATP production by Escherichia coli DdlA and Malachite green reagent based assay
T1 sequence (P23919 whole entry): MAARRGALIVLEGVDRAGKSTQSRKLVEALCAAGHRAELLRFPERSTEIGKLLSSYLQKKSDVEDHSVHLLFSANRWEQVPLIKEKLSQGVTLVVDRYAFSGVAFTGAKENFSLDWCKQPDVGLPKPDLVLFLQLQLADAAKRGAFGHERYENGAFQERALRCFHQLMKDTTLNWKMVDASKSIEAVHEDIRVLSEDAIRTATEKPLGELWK

Enterococcus faecalis = assay: Antimicrobial activity against vancomycin-resistant Enterococcus faecalis by broth microdilution method; assay type: functional; in short: as §1
Enterococcus faecium = assay: Antimicrobial activity against linezolid-resistant Enterococcus faecium by broth microdilution method; assay type: functional; in short: as §1
[8] = tested on: Staphylococcus epidermidis; assay: Antimicrobial activity against Staphylococcus epidermidis by broth microdilution method; assay type: functional; in short: as §2
Streptococcus pyogenes = assay: Antimicrobial activity against Streptococcus pyogenes by broth microdilution method; assay type: functional; in short: as §2

Compound | MIC (Staphylococcus aureus [1]) | MIC (Staphylococcus aureus [2]) | MIC (Streptococcus pneumoniae) | logD [3] | IC50 [4] | IC50 [5] | further results
CCCC(C)(C)C[C@H](c1ccc(C(=O)O)c(Oc2cccc(Cl)c2)c1)N1CCC[C@H](n2cc(C)c(=O)[nH]c2=O)C1 | 0.06 µg/mL (≈ 0.106 µM) | 0.25 µg/mL (≈ 0.44 µM) | 0.06 µg/mL (≈ 0.106 µM) | 2 | 0.7 nM | 0.3 nM | 
Cc1cn([C@@H]2CCCN(Cc3cccc(Oc4ccc(Cl)c(Cl)c4)c3)C2)c(=O)[nH]c1=O |  |  |  |  | > 200000 nM | 18000 nM | 
Cc1cccc(Oc2cccc(CN3CCC[C@H](n4cc(C)c(=O)[nH]c4=O)C3)c2)c1 |  |  |  |  | 2700 nM | 300 nM | 
C[C@H]1COc2c(N3CCN(C)CC3)c(F)cc3c(=O)c(C(=O)O)cn1c23.C[C@H]1COc2c(N3CCN(C)CC3)c(F)cc3c(=O)c(C(=O)O)cn1c23.O [LEVOFLOXACIN] |  |  |  |  |  |  | Activity (Staphylococcus aureus [6]): 40 mg/kg
Cc1ccc(Oc2cccc(CN3CCCC(n4cc(C)c(=O)[nH]c4=O)C3)c2)cc1 (racemic) |  |  |  |  | 59000 nM | 6000 nM | 
Cc1cn([C@H]2CCCN(Cc3cccc(Oc4cccc(Cl)c4)c3)C2)c(=O)[nH]c1=O |  |  |  |  | 1200 nM | 150 nM | 
CCC(CC)C[C@H](c1ccc(C(=O)O)c(Oc2cccc(Cl)c2)c1)N1CCC[C@H](n2cc(C)c(=O)[nH]c2=O)C1 | 0.1 µg/mL (≈ 0.18 µM) | 0.25 µg/mL (≈ 0.451 µM) | 0.02 µg/mL (≈ 0.0361 µM) | 1.7 | < 3 nM | 0.1 nM | 
Cc1cccc(Oc2cc(CN3CCC[C@H](n4cc(C)c(=O)[nH]c4=O)C3)ccc2C(=O)O)c1 | 128 µg/mL (≈ 285 µM) | 64 µg/mL (≈ 142 µM) | 4 µg/mL (≈ 8.9 µM) |  | 114 nM | 8 nM | 
Cc1cn([C@H]2CCCN(Cc3cccc(Oc4cccc(F)c4)c3)C2)c(=O)[nH]c1=O |  |  |  |  | 3200 nM | 400 nM | 
Cc1cn([C@H]2CCCN([C@H](CC(C)C)c3ccc(C(=O)O)c(Oc4cccc(Cl)c4)c3)C2)c(=O)[nH]c1=O | 1 µg/mL (≈ 1.9 µM) | 1 µg/mL (≈ 1.9 µM) | 0.03 µg/mL (≈ 0.057 µM) | 0.9 |  | < 0.2 nM | 
Cc1cn([C@H]2CCCN(Cc3ccc(C(=O)O)c(Oc4cccc(Cl)c4)c3)C2)c(=O)[nH]c1=O | 32 µg/mL (≈ 68.1 µM) | 32 µg/mL (≈ 68.1 µM) | 1 µg/mL (≈ 2.13 µM) |  | 73 nM | 1.9 nM | 
CCC(C)(CC)C[C@H](c1ccc(C(=O)O)c(Oc2cccc(Br)c2)c1)N1CCC[C@H](n2cc(C)c(=O)[nH]c2=O)C1 | 0.03 µg/mL (≈ 0.049 µM) | 0.1 µg/mL (≈ 0.163 µM) | 0.03 µg/mL (≈ 0.049 µM) | 2 | 1.3 nM | 0.3 nM | 
CCC[C@@H](c1ccc(C(=O)O)c(Oc2cccc(Cl)c2)c1)N1CCC[C@H](n2cc(C)c(=O)[nH]c2=O)C1 | 4 µg/mL (≈ 7.81 µM) | 4 µg/mL (≈ 7.81 µM) | 0.1 µg/mL (≈ 0.195 µM) |  | 18 nM | 0.6 nM | 
Cc1cn([C@H]2CCCN([C@H](C)c3ccc(C(=O)O)c(Oc4cccc(Cl)c4)c3)C2)c(=O)[nH]c1=O | 8 µg/mL (≈ 16.5 µM) | 4 µg/mL (≈ 8.27 µM) | 0.1 µg/mL (≈ 0.207 µM) | -0.26 | 2.5 nM | 0.3 nM | MIC (Candida albicans): > 64 µg/mL; MCC [7]: > 64 µg/mL; IC50 (Thymidylate kinase): 150000 nM
Cc1cn([C@H]2CCCN(Cc3ccc(C(=O)O)c(Oc4cccc(C(F)(F)F)c4)c3)C2)c(=O)[nH]c1=O | 64 µg/mL (≈ 127 µM) | 64 µg/mL (≈ 127 µM) | 4 µg/mL (≈ 7.94 µM) | -0.38 |  | 10 nM | MIC (Candida albicans): > 64 µg/mL; MCC [7]: > 64 µg/mL; IC50 (Thymidylate kinase): > 200000 nM
COc1ccc(Oc2cccc(CN3CCCC(n4cc(C)c(=O)[nH]c4=O)C3)c2)cc1 (racemic) |  |  |  |  | 143000 nM | 9000 nM | 
CCCCC[C@H](c1ccc(C(=O)O)c(Oc2cccc(Br)c2)c1)N1CCC[C@H](n2cc(C)c(=O)[nH]c2=O)C1 | 0.1 µg/mL (≈ 0.171 µM) | 0.25 µg/mL (≈ 0.428 µM) | 0.01 µg/mL (≈ 0.0171 µM) | 1.1 | 0.5 nM | < 0.1 nM | MIC (Candida albicans): > 64 µg/mL; MCC [7]: > 64 µg/mL; MIC (Enterococcus faecalis): 0.06 µg/mL (≈ 0.103 µM); MIC (Enterococcus faecium): 0.25 µg/mL (≈ 0.428 µM); MIC [8]: 0.5 µg/mL (≈ 0.855 µM); MIC (Streptococcus pyogenes): 0.04 µg/mL (≈ 0.0684 µM); IC50 (Thymidylate kinase): 32000 nM
Cc1cn([C@H]2CCCN([C@H](CC3CCCCC3)c3ccc(C(=O)O)c(Oc4cccc(Cl)c4)c3)C2)c(=O)[nH]c1=O | 0.1 µg/mL (≈ 0.177 µM) | 0.25 µg/mL (≈ 0.442 µM) | 0.01 µg/mL (≈ 0.0177 µM) |  | 0.7 nM | < 0.1 nM | 
Cc1cn([C@H]2CCCN(Cc3ccc(C(=O)O)c(Oc4cccc(Br)c4)c3)C2)c(=O)[nH]c1=O | 32 µg/mL (≈ 62.2 µM) | 16 µg/mL (≈ 31.1 µM) | 1 µg/mL (≈ 1.94 µM) | -0.51 | 27 nM | 1 nM | 
